Experimental data taken from ChEMBL document CHEMBL2150909, “Imidazo[1,2-a]pyridines: orally active positive allosteric modulators of the metabotropic glutamate 2 receptor” (J Med Chem, 2012).
Active and inactive are the calls of the source. The calls are words filed in the database; no cut-off is given here.

Experiments:
[1] = target: Metabotropic glutamate receptor 5 (Homo sapiens) (UniProt P41594); test: Antagonist activity at human mGlu 5 expressed in HEK293 cells at 10 uM by Ca+2 assay; type: functional, cell-based
Outline: (§1)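 Ca2+ assays on human mGlu1, mGlu3, mGlu5, mGlu7 or mGlu8 receptors, each expressed in HEK293 cells; compound tested at 10 μM for agonist and antagonist activity.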

[2] = target: Metabotropic glutamate receptor 1 (Homo sapiens) (UniProt Q13255); test: Agonist activity at human mGlu 1 expressed in HEK293 cells at 10 uM by Ca+2 assay; type: functional, cell-based; outline: as §1
[3] = target: Metabotropic glutamate receptor 8 (Homo sapiens) (UniProt O00222); test: Agonist activity at human mGlu 8 expressed in HEK293 cells at 10 uM by Ca+2 assay; type: functional, cell-based; outline: as §1
Rattus norvegicus [4] = test: Effect on sleep-wake cycle in Sprague-Dawley rat EEG model assessed as change in active wake at 10 mg/kg, po measured up to 20 hrs relative to control; type: functional, organism-based; design: dose 10 mg/kg
Outline: (§2)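 Male Sprague-Dawley rats (250–300 g) implanted with EEG/EMG/EOG electrodes, 12 h light/dark cycle, n = 8 per group. Baseline 20 h recording after oral saline, then 20 h after oral 10 mg/kg or vehicle (20% CD + 2H2T). 2 s epochs scored into AW, PW, preREM, REM, lSWS, dSWS and averaged per 30 min. Latencies and transitions analysed; Wilcoxon−Mann−Whitney test vs vehicle.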

[5] = Ratio of drug level in brain to plasma of Sprague-Dawley rat at 10 mg/kg, po after 1 hr; type: ADME, organism-based; design: dose 10 mg/kg, route oral; conditions: read-out: BPR
Outline: (§3)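 Oral dosing of Sprague−Dawley rats at 10 mg/kg, compound in 20% HP-β-CD at pH 4. Brain (ng/g) and plasma (ng/mL) concentrations sampled at the indicated time; brain-to-plasma ratio calculated. Geometric mean of at least two runs ± SEM.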

[6] = Drug uptake in Sprague-Dawley rat brain at 10 mg/kg, po after 2 hrs; type: ADME, organism-based; design: dose 10 mg/kg, route oral; conditions: read-out: Drug uptake
[7] = Tmax in Sprague-Dawley rat at 10 mg/kg, po; type: ADME, organism-based; design: dose 10 mg/kg, route oral; conditions: in vivo
Outline: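 Rat pharmacokinetics in Sprague−Dawley rats: oral 10 mg/kg and intravenous 1.25 mg/kg, formulated in 20% HP-β-CD at pH 4. Plasma profiles used for Cmax, tmax, AUC0−inf and t1/2. Reported as geometric means of at least two runs ± SEM.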

Rattus norvegicus [8] = test: Effect on sleep-wake cycle in Sprague-Dawley rat EEG model assessed as change in transition from sleep states toward waking at 10 mg/kg, po measured up to 20 hrs relative to control; type: functional, organism-based; design: dose 10 mg/kg; outline: as §2
[9] = target: Metabotropic glutamate receptor 5 (Homo sapiens) (UniProt P41594); test: Agonist activity at human mGlu 5 expressed in HEK293 cells at 10 uM by Ca+2 assay; type: functional, cell-based; outline: as §1
[10] = target: Metabotropic glutamate receptor 3 (Homo sapiens) (UniProt Q14832); test: Antagonist activity at human mGlu 3 expressed in HEK293 cells at 10 uM by Ca+2 assay; type: functional, cell-based; outline: as §1
[11] = target: Metabotropic glutamate receptor 3 (Homo sapiens) (UniProt Q14832); test: Agonist activity at human mGlu 3 expressed in HEK293 cells at 10 uM by Ca+2 assay; type: functional, cell-based; outline: as §1
[12] = AUC (0 to infinity) in Sprague-Dawley rat at 10 mg/kg, po; type: ADME, organism-based; design: time infinity, dose 10 mg/kg, route oral; conditions: plasma
Outline: (§4)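 Male Sprague-Dawley rats given 10 mg/kg orally and/or 1.25 mg/kg intravenously; compound formulated in 20% HP-β-CD at pH 4. Cmax, tmax, AUC0−inf, t1/2, clearance and oral bioavailability F derived from plasma levels; geometric mean of at least two runs ± SEM.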

[13] = Metabolic stability of human liver microsomes assessed as compound metabolized at 5 uM after 15 mins; type: ADME, Microsome; conditions: read-out: Drug metabolism
Outline: (§5)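 Test compound at 5 μM incubated 15 min with rat or human liver microsomes; read-out is percent of compound metabolized.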

[14] = Drug uptake in Sprague-Dawley rat brain at 10 mg/kg, po after 4 hrs; type: ADME, organism-based; design: dose 10 mg/kg, route oral; conditions: read-out: Drug uptake
[15] = Ratio of drug level in brain to plasma of Sprague-Dawley rat at 10 mg/kg, po after 2 hrs; type: ADME, organism-based; design: dose 10 mg/kg, route oral; conditions: read-out: BPR; outline: as §3
Rattus norvegicus [16] = test: Effect on sleep-wake cycle in Sprague-Dawley rat EEG model assessed as suppression of REM sleep at 10 mg/kg, po measured up to 2 hrs relative to control; type: functional; outline: as §2
[17] = Plasma concentration in Sprague-Dawley rat at 10 mg/kg, po after 4 hrs; type: ADME, organism-based; design: dose 10 mg/kg, route oral; outline: as §3
[18] = target: Metabotropic glutamate receptor 4 (Homo sapiens) (UniProt Q14833); test: Agonist activity at human mGlu 4 expressed in L929 cells assessed as [35S]GTPgammaS binding by liquid scintillation counting; type: functional, cell-based
Outline: (§6)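 [35S]GTPγS functional assays on human mGlu4 or rat mGlu6 receptors expressed in L929 or CHO cells; agonist and antagonist modes tested at 10 μM.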

Rattus norvegicus [19] = test: Effect on sleep-wake cycle in Sprague-Dawley rat EEG model assessed as change in deep sleep at 10 mg/kg, po measured up to 20 hrs relative to control; type: functional, organism-based; design: dose 10 mg/kg; outline: as §2
[20] = target: Metabotropic glutamate receptor 1 (Homo sapiens) (UniProt Q13255); test: Antagonist activity at human mGlu 1 expressed in HEK293 cells at 10 uM by Ca+2 assay; type: functional, cell-based; outline: as §1
[21] = target: Metabotropic glutamate receptor 6 (Rattus norvegicus) (UniProt P35349); test: Agonist activity at rat mGlu 6 expressed in CHO cells assessed as [35S]GTPgammaS binding by liquid scintillation counting; type: functional, cell-based; outline: as §6
[22] = target: Metabotropic glutamate receptor 8 (Homo sapiens) (UniProt O00222); test: Antagonist activity at human mGlu 8 expressed in HEK293 cells at 10 uM by Ca+2 assay; type: functional, cell-based; outline: as §1
[23] = Cmax in Sprague-Dawley rat at 10 mg/kg, po; type: ADME, organism-based; design: dose 10 mg/kg, route oral; conditions: in vivo; outline: as §4
Rattus norvegicus [24] = test: Effect on sleep-wake cycle in Sprague-Dawley rat EEG model assessed as change in light sleep at 10 mg/kg, po measured up to 20 hrs relative to control; type: functional, organism-based; design: dose 10 mg/kg; outline: as §2
Rattus norvegicus [25] = test: Effect on sleep-wake cycle in Sprague-Dawley rat EEG model assessed as increase in REM sleep onset latency at 10 mg/kg, po measured up to 2 hrs relative to control; type: functional, organism-based; design: dose 10 mg/kg; outline: as §2
[26] = target: Metabotropic glutamate receptor 2 (Homo sapiens, UniProt Q14416); test: Agonist activity at human mGlu 2 expressed in CHO cells by PAM assay relative to glutamate; type: functional, cell-based
Outline: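 The assay measured [35S]GTPγS binding to membranes from CHO cells expressing human mGluR2. Cells were butyrate-stimulated (5 mM, 24 h) before membranes were prepared. Membranes were preincubated for 30 min at 30 °C in HEPES pH 7.4 buffer (NaCl, MgCl2, 50 μM GDP) with compound (0.3 nM–50 μM, 11 concentrations) plus EC25 glutamate. [35S]GTPγS (0.1 nM final) was then added for 30 min at 30 °C. Bound label was collected by filtration and counted. Runs were done at least in triplicate with duplicate points, and a four-parameter logistic fit gave the values.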

Rattus norvegicus [27] = test: Effect on sleep-wake cycle in Sprague-Dawley rat EEG model assessed as change in passive wake at 10 mg/kg, po measured up to 20 hrs relative to control; type: functional, organism-based; design: dose 10 mg/kg; outline: as §2
[28] = Plasma concentration in Sprague-Dawley rat at 10 mg/kg, po after 1 hr; type: ADME, organism-based; design: dose 10 mg/kg, route oral
Rattus norvegicus [29] = test: Effect on sleep-wake cycle in Sprague-Dawley rat EEG model assessed as effect on different vigilance states at 10 mg/kg, po measured up to 20 hrs relative to control; type: functional, organism-based; design: dose 10 mg/kg; outline: as §2
[30] = Ratio of drug level in brain to plasma of Sprague-Dawley rat at 10 mg/kg, po after 4 hrs; type: ADME, organism-based; design: dose 10 mg/kg, route oral; conditions: brain and plasma, read-out: BPR; outline: as §3
[31] = Metabolic stability of Sprague-Dawley rat liver microsomes assessed as compound metabolized at 5 uM after 15 mins; type: ADME, Microsome; conditions: read-out: Drug metabolism; outline: as §5
[32] = target: Metabotropic glutamate receptor 6 (Rattus norvegicus) (UniProt P35349); test: Antagonist activity at rat mGlu 6 expressed in CHO cells assessed as inhibition of [35S]GTPgammaS binding by liquid scintillation counting; type: functional, cell-based; outline: as §6
[33] = target: T1, Metabotropic glutamate receptor 7 (Homo sapiens, UniProt Q14831); test: Antagonist activity at human mGlu 7 expressed in HEK293 cells at 10 uM by Ca+2 assay; type: functional, cell-based; outline: as §1
[34] = target: T1, Metabotropic glutamate receptor 7; test: Agonist activity at human mGlu 7 expressed in HEK293 cells at 10 uM by Ca+2 assay; type: functional, cell-based; outline: as §1
[35] = Plasma concentration in Sprague-Dawley rat at 10 mg/kg, po after 2 hrs; type: ADME, organism-based; design: dose 10 mg/kg, route oral
[36] = target: Metabotropic glutamate receptor 4 (Homo sapiens) (UniProt Q14833); test: Antagonist activity at human mGlu 4 expressed in L929 cells assessed inhibition of [35S]GTPgammaS binding by liquid scintillation counting; type: functional, cell-based; outline: as §6
Rattus norvegicus [37] = test: Effect on sleep-wake cycle in Sprague-Dawley rat EEG model assessed as change in sleep variables at 10 mg/kg, po measured up to 20 hrs relative to control; type: functional, organism-based; design: dose 10 mg/kg; outline: as §2
[38] = Half life in Sprague-Dawley rat at 10 mg/kg, po; type: ADME, organism-based; design: dose 10 mg/kg, route oral; conditions: in vivo; outline: as §4
Rattus norvegicus [39] = test: Effect on sleep-wake cycle in Sprague-Dawley rat EEG model assessed as change in intermediate state at 10 mg/kg, po measured up to 20 hrs relative to control; type: functional, organism-based; design: dose 10 mg/kg; outline: as §2
[40] = Drug uptake in Sprague-Dawley rat brain at 10 mg/kg, po after 1 hr; type: ADME, organism-based; design: dose 10 mg/kg, route oral; conditions: read-out: Drug uptake

Chain of Metabotropic glutamate receptor 6 (Rattus norvegicus) (P35349 whole entry): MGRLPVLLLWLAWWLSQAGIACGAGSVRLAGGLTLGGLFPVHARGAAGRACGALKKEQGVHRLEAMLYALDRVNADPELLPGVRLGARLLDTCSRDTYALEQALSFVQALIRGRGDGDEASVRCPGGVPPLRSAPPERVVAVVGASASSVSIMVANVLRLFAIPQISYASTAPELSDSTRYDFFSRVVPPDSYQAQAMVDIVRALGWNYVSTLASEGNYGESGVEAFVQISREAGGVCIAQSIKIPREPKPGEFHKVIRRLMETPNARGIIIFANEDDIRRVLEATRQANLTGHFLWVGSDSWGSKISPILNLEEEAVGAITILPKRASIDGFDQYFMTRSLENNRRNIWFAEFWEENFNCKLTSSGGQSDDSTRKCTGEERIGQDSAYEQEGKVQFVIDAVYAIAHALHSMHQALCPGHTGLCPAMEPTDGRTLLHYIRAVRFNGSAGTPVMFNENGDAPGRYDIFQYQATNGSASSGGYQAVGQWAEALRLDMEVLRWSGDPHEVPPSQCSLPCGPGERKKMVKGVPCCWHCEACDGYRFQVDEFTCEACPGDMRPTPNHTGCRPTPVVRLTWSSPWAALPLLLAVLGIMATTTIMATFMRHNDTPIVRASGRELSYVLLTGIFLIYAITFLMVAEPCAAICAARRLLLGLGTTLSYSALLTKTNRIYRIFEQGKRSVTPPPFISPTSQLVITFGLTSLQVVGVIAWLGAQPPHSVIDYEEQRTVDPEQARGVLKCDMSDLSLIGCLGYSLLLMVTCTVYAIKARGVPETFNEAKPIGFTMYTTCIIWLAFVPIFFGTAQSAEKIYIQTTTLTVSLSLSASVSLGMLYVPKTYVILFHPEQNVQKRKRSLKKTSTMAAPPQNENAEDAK
Chain of Metabotropic glutamate receptor 5 (Homo sapiens) (P41594 21-1212 limits assumed): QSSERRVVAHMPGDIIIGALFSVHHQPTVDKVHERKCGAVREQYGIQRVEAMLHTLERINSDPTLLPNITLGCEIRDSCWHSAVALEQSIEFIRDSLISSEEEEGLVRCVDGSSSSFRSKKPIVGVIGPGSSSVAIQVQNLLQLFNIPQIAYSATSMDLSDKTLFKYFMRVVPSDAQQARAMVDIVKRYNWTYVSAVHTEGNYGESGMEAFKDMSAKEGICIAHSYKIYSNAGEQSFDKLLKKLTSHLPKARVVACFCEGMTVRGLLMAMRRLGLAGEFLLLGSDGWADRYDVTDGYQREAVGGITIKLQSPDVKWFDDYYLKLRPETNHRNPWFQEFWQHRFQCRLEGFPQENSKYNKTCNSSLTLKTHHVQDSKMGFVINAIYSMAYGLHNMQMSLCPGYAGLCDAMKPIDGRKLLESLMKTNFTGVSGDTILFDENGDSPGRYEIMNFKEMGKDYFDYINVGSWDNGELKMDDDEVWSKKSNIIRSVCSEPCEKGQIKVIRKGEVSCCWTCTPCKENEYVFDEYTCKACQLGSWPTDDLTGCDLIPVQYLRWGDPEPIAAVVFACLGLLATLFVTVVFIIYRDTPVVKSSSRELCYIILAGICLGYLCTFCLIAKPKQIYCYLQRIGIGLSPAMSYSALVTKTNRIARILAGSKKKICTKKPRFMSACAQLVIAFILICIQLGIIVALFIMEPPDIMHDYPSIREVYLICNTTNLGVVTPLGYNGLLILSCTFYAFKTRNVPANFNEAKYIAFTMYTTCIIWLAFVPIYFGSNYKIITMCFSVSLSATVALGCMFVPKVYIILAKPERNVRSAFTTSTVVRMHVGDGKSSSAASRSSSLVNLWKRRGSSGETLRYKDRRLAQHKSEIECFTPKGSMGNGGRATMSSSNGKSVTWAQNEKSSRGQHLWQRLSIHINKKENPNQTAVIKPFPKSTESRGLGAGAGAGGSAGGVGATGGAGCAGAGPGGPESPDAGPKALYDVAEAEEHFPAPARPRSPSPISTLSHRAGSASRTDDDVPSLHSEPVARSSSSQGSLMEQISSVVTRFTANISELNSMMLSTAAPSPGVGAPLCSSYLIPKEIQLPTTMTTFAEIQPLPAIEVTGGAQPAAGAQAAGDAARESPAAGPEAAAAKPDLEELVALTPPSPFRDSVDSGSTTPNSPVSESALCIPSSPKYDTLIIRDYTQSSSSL
Chain of Metabotropic glutamate receptor 4 (Homo sapiens) (Q14833 whole entry): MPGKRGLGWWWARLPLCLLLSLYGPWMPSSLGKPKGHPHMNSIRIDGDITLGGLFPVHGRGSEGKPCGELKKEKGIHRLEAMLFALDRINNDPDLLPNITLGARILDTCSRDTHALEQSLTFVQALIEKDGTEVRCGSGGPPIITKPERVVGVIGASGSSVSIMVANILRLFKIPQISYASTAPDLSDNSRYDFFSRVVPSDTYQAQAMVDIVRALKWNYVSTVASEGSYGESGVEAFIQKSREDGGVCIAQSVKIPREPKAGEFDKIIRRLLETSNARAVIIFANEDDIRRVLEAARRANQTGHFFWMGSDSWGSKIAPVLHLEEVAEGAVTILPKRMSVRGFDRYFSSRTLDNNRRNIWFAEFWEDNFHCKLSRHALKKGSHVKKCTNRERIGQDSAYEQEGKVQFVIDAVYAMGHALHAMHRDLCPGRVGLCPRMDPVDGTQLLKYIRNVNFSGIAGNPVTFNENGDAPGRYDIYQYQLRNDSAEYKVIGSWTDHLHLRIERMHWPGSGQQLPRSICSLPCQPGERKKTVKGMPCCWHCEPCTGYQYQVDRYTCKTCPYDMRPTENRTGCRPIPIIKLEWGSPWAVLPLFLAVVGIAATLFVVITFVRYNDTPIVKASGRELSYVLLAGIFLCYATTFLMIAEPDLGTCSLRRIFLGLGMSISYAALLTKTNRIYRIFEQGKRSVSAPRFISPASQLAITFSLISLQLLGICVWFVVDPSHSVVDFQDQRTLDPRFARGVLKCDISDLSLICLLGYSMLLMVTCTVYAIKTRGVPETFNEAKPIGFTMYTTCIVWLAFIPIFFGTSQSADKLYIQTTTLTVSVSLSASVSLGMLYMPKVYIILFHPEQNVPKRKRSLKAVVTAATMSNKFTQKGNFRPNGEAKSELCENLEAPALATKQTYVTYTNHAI
Chain of Metabotropic glutamate receptor 3 (Homo sapiens) (Q14832 23-879 limits assumed): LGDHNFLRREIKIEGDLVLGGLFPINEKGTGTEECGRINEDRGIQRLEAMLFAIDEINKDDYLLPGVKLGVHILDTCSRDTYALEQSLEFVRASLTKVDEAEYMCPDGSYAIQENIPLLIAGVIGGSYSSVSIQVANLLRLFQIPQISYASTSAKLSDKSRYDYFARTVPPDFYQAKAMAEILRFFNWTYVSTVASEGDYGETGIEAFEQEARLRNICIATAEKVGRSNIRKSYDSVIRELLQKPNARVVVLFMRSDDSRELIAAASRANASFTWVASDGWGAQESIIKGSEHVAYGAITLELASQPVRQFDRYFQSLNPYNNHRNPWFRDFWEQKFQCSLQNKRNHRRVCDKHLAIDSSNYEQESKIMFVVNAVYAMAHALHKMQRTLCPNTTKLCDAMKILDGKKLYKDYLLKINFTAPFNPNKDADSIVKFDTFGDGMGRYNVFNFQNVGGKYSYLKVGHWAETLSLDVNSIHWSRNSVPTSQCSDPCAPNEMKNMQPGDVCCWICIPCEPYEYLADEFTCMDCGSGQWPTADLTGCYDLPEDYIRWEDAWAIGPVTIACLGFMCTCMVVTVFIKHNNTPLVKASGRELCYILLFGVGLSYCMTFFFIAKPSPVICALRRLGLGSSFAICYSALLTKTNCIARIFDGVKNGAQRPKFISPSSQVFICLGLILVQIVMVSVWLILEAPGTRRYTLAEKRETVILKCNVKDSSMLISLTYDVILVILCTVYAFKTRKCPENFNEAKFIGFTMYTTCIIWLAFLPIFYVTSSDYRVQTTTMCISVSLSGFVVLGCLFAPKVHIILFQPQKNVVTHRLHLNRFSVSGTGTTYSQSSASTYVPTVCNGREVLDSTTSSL
Chain of Metabotropic glutamate receptor 1 (Homo sapiens) (Q13255 19-1194 limits assumed): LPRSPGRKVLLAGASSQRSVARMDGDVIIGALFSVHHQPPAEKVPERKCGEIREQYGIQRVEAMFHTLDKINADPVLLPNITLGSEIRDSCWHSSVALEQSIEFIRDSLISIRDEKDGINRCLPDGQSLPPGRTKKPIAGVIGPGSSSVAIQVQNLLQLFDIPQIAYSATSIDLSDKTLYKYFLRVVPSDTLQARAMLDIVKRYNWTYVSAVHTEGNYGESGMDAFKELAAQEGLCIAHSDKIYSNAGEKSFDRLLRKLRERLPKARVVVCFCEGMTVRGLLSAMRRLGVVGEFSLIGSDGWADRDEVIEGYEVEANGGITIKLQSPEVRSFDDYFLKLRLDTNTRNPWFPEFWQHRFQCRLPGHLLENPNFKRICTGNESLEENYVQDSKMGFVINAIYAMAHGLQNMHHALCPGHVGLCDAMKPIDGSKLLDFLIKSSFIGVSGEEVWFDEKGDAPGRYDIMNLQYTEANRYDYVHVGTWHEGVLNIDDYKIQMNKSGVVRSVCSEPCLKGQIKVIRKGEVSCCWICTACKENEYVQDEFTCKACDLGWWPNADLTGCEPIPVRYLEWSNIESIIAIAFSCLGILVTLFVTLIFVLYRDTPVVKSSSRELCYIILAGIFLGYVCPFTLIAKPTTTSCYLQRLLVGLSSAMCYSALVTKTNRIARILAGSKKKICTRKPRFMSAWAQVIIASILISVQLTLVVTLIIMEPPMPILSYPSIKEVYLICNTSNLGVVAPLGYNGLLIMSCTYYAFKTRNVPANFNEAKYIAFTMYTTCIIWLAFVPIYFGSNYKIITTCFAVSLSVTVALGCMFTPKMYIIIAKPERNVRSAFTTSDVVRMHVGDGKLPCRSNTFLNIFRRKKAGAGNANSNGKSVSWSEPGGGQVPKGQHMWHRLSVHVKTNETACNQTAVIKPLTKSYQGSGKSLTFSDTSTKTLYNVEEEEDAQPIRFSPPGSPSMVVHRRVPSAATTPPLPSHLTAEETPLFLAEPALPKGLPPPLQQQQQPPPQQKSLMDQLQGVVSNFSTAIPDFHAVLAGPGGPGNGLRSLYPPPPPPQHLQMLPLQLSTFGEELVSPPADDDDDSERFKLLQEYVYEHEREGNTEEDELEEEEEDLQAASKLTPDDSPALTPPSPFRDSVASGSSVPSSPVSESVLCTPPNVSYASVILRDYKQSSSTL

FC(F)(F)Cc1cnc2c(Cl)c(-c3cc(Cl)c4[nH]ccc4c3)ccn12
Activity [1]: inactive
Activity [2]: inactive
Activity [3]: inactive
Activity (Rattus norvegicus [4]): inactive
Kp at 1 h [5]: 1.3
concentration at 2 h [6]: 441 ng/g
Tmax [7]: 0.8 h
Activity (Rattus norvegicus [8]): inactive
Activity [9]: inactive
Activity [10]: inactive
Activity [11]: inactive
AUC(0-inf) [12]: 1980 ng·h/mL
metabolised at 0.25 h, 5 µM [13]: 10%
concentration at 4 h [14]: 126 ng/g
Kp at 2 h [15]: 1.2
Activity (Rattus norvegicus [16]): 57%
concentration at 4 h [17]: 168 ng/mL
Activity [18]: inactive
Activity (Rattus norvegicus [19]): inactive
Activity [20]: inactive
Activity [21]: inactive
Activity [22]: inactive
Cmax [23]: 534 ng/mL
Activity (Rattus norvegicus [24]): inactive
Activity (Rattus norvegicus [25]): Active
Emax [26]: 217%
Activity (Rattus norvegicus [27]): inactive
concentration at 1 h [28]: 414 ng/mL
Activity (Rattus norvegicus [29]): inactive
Kp at 4 h [30]: 0.8
metabolised at 0.25 h, 5 µM [31]: 21%
Activity [32]: inactive
Activity [33]: inactive
Activity [34]: inactive
concentration at 2 h [35]: 364 ng/mL
Activity [36]: inactive
Activity (Rattus norvegicus [37]): inactive
half-life [38]: 2 h
Activity (Rattus norvegicus [39]): inactive
concentration at 1 h [40]: 538 ng/g
